CSN deneddyl inh – inhibitors of human CSN-mediated cullin deneddylation; Purified CSN, SCF-Nedd8-OG deneddylation, fluorescence polarization; inhibition, % at 12.5 µM; hit rate 0.38% among 360,000; AID 651999;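 active = pattern-corrected inhibition above about 35%, with an unprinted fluorescence ratio check between 0.5 and 1.5, limit read from the data, passing the limit was not always enough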;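 also: 0% = enzyme with substrate and 100% = substrate without enzyme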
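assay system = purified human Csn5 enzyme expressed in HEK293T cells | amount = 0.24 nM enzyme | buffer or medium = Tris/NaCl/DTT buffer, pH 7.5 | reagent = 10 nM SCFSkp2-Nedd8OG | compound = one concentration, 12.5 µM, 0.25% DMSO | times = 90 min reaction at room temperature | signal = FP | read-out basis = % inhibition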
HNF4A DNA FP – change in binding of human HNF4 alpha to DNA; activity change, % at 10 µM; hit rate 0.3% among 360,000; HNF4a-FITC DNA binding, fluorescence polarization, 1 h; AID 1224865; in the data active = activity change above about 30%, passing the limit was not always enough
Target sequence (P41235 whole entry, looked up): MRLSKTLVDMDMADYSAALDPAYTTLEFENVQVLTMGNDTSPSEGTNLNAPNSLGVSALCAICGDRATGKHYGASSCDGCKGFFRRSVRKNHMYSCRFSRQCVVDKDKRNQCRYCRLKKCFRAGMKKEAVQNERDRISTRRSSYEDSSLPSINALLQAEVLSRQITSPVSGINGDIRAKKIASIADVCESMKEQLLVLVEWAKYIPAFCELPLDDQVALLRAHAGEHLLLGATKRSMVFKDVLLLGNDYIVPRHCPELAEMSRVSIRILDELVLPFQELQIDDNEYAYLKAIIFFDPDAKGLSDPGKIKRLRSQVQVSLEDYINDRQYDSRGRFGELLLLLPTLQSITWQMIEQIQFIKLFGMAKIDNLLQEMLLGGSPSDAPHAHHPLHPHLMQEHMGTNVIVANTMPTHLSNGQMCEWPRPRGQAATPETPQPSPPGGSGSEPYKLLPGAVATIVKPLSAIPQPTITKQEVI
Rev-erbA mod – Rev-erb alpha (human) modulation | Rev-erbα–FITC-DNA binding, fluorescence polarization, 90 min | AID 1259318 | hit rate 0.79% among 370,000 | P20393 | activity, % at 10 µM;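 active = activity above about 14%, limit read from the data; passing the limit was not always enough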;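 also: 0% = DMSO wells with 35 nM protein and 100% = DMSO wells with 750 nM protein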
TPT1 inh – inhibitors of Candida albicans tRNA 2'-phosphotransferase TPT1; recombinant caTPT1, FP RNA substrate dephosphorylation; inhibition, % at 5 µM; hit rate 0.81% among 300,000;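 active = inhibition above the mean of all tested compounds plus 3 SD, set per screening campaign, cut at about 24% in these data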;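 also: plate controls were DMSO alone for no effect and ferristatin control at 100 nM for full effect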
Rev-erbA confirm – Rev-erb alpha (human) modulation, hit confirmation. shares compounds with Rev-erbA mod. Rev-erb alpha FITC-DNA binding, fluorescence polarization, 90 min. activation, % at 25 µM. hit rate 61% among 3,000. AID 1259319;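 active = activation at or above a set limit, or at least 3 SD above the negative control mean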;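 also: 0% = 35 nM protein with DMSO and 100% = 750 nM protein high control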
RORg DNA counter – RORgamma DNA-binding activity, dose-response counter-screen | AID 1259320 | IC50, µM | hit rate 8% among 910 | purified RORgamma protein-FITC-DNA binding, fluorescence polarization | shares compounds with Rev-erbA mod;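 active = Compounds whose fitted half-maximal concentration for disrupting protein-DNA binding is below 10 micromolar; the record names Rev-erb in its text, so the target is in doubt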
The depositor's hits bear a star. Only some compounds are listed: those with a hit (about 1.7% of all), similar ones and a draw of the others.

COc1ccc(-n2cnnc2SCC(=O)Nc2cccnc2Cl)cc1 was read as CSN deneddyl inh 0, HNF4A DNA FP -1, Rev-erbA mod 4 and TPT1 inh -1.
CCc1nc(SCC(=O)NCCc2ccccc2)c2oc3ccccc3c2n1 was read as CSN deneddyl inh 1, HNF4A DNA FP 3, Rev-erbA mod 62*, TPT1 inh -2, Rev-erbA confirm 69* and RORg DNA counter >40.
For CNc1ccccc1/C(O)=C(\C#N)C(=O)NCc1cccc2ccccc12 the results were Rev-erbA mod 42* and Rev-erbA confirm 26*.
Screening Cc1sc2nc(COC(=O)c3ccc(N4CCCC(C)C4)c([N+](=O)[O-])c3)[nH]c(=O)c2c1C (centres undefined) returned CSN deneddyl inh -3, HNF4A DNA FP 3, Rev-erbA mod -4 and TPT1 inh 2.
Screening Cc1cccc2cc(C(c3nnnn3Cc3ccccc3)N3CCN(c4ccccc4)CC3)c(=O)[nH]c12 (centres undefined) returned CSN deneddyl inh -1, HNF4A DNA FP -3, Rev-erbA mod 185*, TPT1 inh 1, Rev-erbA confirm 143* and RORg DNA counter >40.
For COc1ccc2nc(SCC(C)=O)c(C#N)cc2c1 the results were CSN deneddyl inh 9, HNF4A DNA FP 3, Rev-erbA mod 15 and TPT1 inh -9.
CCOC(=O)/C(C#N)=C/c1ccc(OC(=O)c2ccccn2)cc1 was read as CSN deneddyl inh 10, HNF4A DNA FP 16, Rev-erbA mod -2 and TPT1 inh 11.
For COc1ccc(-c2noc(COc3ccc4ccccc4c3Br)n2)cc1OC the results were CSN deneddyl inh -3, HNF4A DNA FP -2, Rev-erbA mod 29*, TPT1 inh -2 and Rev-erbA confirm 17*.
For CCc1ccc(-c2cc(C(=O)N/N=C/c3c[nH]c4ccccc34)[nH]n2)cc1 the results were CSN deneddyl inh -1, HNF4A DNA FP -1, Rev-erbA mod 7 and TPT1 inh 1.
`CCc1cc2cc(C(=O)Nc3ccc(C)cc3)sc2s1` gave CSN deneddyl inh -1, HNF4A DNA FP -3, Rev-erbA mod 45*, TPT1 inh 2 and Rev-erbA confirm 17*.
For CCCN(CCC)S(=O)(=O)c1cc2c3c(c1)CCN3C(=O)CC2 the results were CSN deneddyl inh 3, HNF4A DNA FP 1, Rev-erbA mod -4 and TPT1 inh 3.
Screening C=C1C[C@@]23CCC4[C@@](C)(CCC[C@@]4(C)C(=O)O)C2CC[C@]1(O)C3 (some centres undefined) returned CSN deneddyl inh 3, HNF4A DNA FP 3, Rev-erbA mod 13* and Rev-erbA confirm 4.
For Cc1ccc2nc(N(CCCN(C)C)C(=O)c3ccc(S(=O)(=O)N4CCc5ccccc5C4)cc3)sc2c1 the results were CSN deneddyl inh 5, HNF4A DNA FP -1, Rev-erbA mod -7 and TPT1 inh 0.
Screening Cc1ccc(NC(=S)NNC(=O)CSc2nc3sc4c(c3c(=O)n2-c2ccccc2)CCCC4)cc1 returned Rev-erbA mod -1.
Screening CCCCN(CCCC)Cc1cc(=O)oc2cc(C)cc(C)c12 returned CSN deneddyl inh 0, HNF4A DNA FP -1, Rev-erbA mod 19* and Rev-erbA confirm -1.
For CN(Cc1ccccc1)C(=O)c1cccc(NC(=O)Cc2cccc(NC(=O)C3CCN(C(=O)CCc4ccccc4)CC3)c2)c1 the results were Rev-erbA mod 3.
For CCCCCC(=O)O[C@]1(C(C)=O)CCC2C3CCC4=CC(=O)CC[C@]4(C)C3CC[C@@]21C (some centres undefined) the results were Rev-erbA mod -5.
For COc1ccc(-c2cc(NC(=O)Cc3c[nH]c4ccccc34)ccc2Nc2cccnc2)cc1F the results were Rev-erbA mod 2.
`COc1ccc(CCn2c(-c3ccc(OC)cc3)nc3c(c(=O)c4ccccc4n3C)c2=O)cc1` gave CSN deneddyl inh 3, HNF4A DNA FP -1, Rev-erbA mod 50*, TPT1 inh -5, Rev-erbA confirm 31* and RORg DNA counter >40.
For COCCCNc1nc2c(-c3cccc(C)c3)nnn2c2ccccc12 the results were CSN deneddyl inh -3, HNF4A DNA FP 2, Rev-erbA mod 24 and TPT1 inh 0.
Cc1ccc(NC(=O)C2CCN(c3nnc(-n4cccc4)s3)CC2)c(C)c1 was read as Rev-erbA mod 0.
For N#Cc1c(Nc2ccccc2)sc(C(=O)C2CC2)c1N the results were CSN deneddyl inh 4, HNF4A DNA FP -1, Rev-erbA mod -8 and TPT1 inh -5.
`COc1ccc(C(=O)Nc2sc3c(c2C(=O)NCc2ccco2)CCCC3)cc1OC` gave CSN deneddyl inh -3, HNF4A DNA FP -2, Rev-erbA mod 26*, TPT1 inh -6 and Rev-erbA confirm 13.
`COc1ccc(-n2c(N)c(C(=O)NCc3ccco3)c3nc4ccccc4nc32)cc1` gave CSN deneddyl inh 9, HNF4A DNA FP 7, Rev-erbA mod 5 and TPT1 inh 8.
`CCCCN1C(=O)/C(=C/C=C2\Oc3ccccc3N2CC)SC1=S` gave CSN deneddyl inh 6, HNF4A DNA FP 117, Rev-erbA mod 15*, Rev-erbA confirm 62* and RORg DNA counter inactive.
Screening N#Cc1c(N)nc(SCC(=O)NC2CCCCC2)c(C#N)c1-c1ccc(Cl)cc1 returned CSN deneddyl inh -2, HNF4A DNA FP 3, Rev-erbA mod 24*, TPT1 inh 0 and Rev-erbA confirm 25*.
`COc1cccc(C2NC(=S)NC(C)=C2C(C)=O)c1` (centres undefined) gave Rev-erbA mod -1.
Screening COc1ccccc1-c1nnc(NC(=O)c2ccc3c(c2)OCO3)s1 returned CSN deneddyl inh -5, HNF4A DNA FP 0, Rev-erbA mod 55*, TPT1 inh 2 and Rev-erbA confirm 10.
`COC(=O)C1=C(C)N(C)C(=NCc2cccc(C(F)(F)F)c2)NC1c1ccc(C(F)(F)F)cc1` (centres undefined) gave Rev-erbA mod -4.
Screening CCOc1ccccc1-c1nc(-c2ccc(NC(=O)Cc3ccc(OC)cc3)cc2)no1 returned CSN deneddyl inh 7, HNF4A DNA FP -1, Rev-erbA mod 43*, TPT1 inh 1, Rev-erbA confirm 70* and RORg DNA counter >40.
Screening CCN(CC)C(=O)CSc1nc(N)c(C#N)c(-c2cccs2)c1C#N returned CSN deneddyl inh 6, HNF4A DNA FP 4, Rev-erbA mod 33*, TPT1 inh -1, Rev-erbA confirm 33* and RORg DNA counter >40.
For Fc1ccc2nc(Nc3nc4c(F)cc(F)cc4s3)sc2c1 the results were CSN deneddyl inh -5, HNF4A DNA FP -4, Rev-erbA mod 53*, TPT1 inh -1, Rev-erbA confirm 41* and RORg DNA counter >40.
`Cc1cc(Br)cn2c(Cc3cccc(F)c3)c(-c3cccc(Cl)c3)nc12` gave Rev-erbA mod 19* and Rev-erbA confirm 8.
